Results published in ChEMBL document CHEMBL3259773, “Indirubin core structure of glycogen synthase kinase-3 inhibitors as novel chemotype for intervention with 5-lipoxygenase” (J Med Chem, 2014).
The source made the active and inactive calls. No cut-off for these calls is given here.

Assays:
[1] = Cytotoxicity against human monocytes assessed as viability at 10 uM after 4 hrs by MTT assay; format: cell-based; conditions: monocyte
[2] = biological target: T1, Prostaglandin G/H synthase 1 (Ovis aries) (UniProt P05979); test: Inhibition of ovine COX1 using arachidonic acid at 10 uM after 5 mins by HPLC analysis
T1 sequence (whole entry): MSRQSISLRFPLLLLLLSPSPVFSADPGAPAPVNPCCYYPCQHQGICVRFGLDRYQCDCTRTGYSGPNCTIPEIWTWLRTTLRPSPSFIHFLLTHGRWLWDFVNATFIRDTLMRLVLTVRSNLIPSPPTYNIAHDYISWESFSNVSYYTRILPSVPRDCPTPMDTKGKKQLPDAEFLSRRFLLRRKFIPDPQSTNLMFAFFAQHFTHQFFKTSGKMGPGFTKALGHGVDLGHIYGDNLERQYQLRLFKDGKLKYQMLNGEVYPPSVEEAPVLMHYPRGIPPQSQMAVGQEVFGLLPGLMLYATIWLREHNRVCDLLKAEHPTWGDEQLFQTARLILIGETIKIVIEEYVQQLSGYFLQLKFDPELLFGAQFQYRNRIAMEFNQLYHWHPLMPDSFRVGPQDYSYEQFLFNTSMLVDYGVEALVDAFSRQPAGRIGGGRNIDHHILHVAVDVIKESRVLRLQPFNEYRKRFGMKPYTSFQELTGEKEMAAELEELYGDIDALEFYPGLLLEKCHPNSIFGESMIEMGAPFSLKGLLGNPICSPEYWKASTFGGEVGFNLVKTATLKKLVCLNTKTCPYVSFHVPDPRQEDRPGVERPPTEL
In short: (§1)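 Enzyme (ovine COX-1) or A549 microsomal preparation (human mPGES-1) given compound or reference inhibitor 10 min before reaction start. Activity expressed as % of 0.1% DMSO vehicle control, read-outs 12-HHT (COX-1) and PGE2 (mPGES-1). Means ± SE, n = 3.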

[3] = test system: Radical scavenging activity; test: Antioxidant activity assessed as DPPH radical scavenging activity at 10 nmol for 30 mins; format: functional
In short: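 Test compound (10 nmol) or ascorbic acid (5 nmol) mixed with 5 nmol DPPH in 100 μL EtOH, 30 min at RT; absorbance read at 520 nm. Means + SE, n = 3.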

[4] = biological target: T2, Prostaglandin E synthase (Homo sapiens) (UniProt O14684); test: Inhibition of human mPGES1 from human A549 cells assessed as PGE2 at 10 uM after 15 mins by HPLC; format: cell-based; in short: as §1
T2 sequence (whole entry): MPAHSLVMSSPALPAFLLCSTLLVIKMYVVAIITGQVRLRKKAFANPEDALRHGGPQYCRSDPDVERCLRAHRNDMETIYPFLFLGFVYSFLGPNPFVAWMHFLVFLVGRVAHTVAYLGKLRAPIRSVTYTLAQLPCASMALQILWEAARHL

O=C1Nc2cc(Br)ccc2/C1=C1/Nc2ccccc2/C1=N\O [6BIO]
Activity [1]: Non-toxic
inhibition [2]: inactive
Activity [3]: inactive
inhibition [4]: Active
